The text below walks through data of PMC11967334 (RSC Advances, 2025).

One data set has as its target MMP-2 (Homo sapiens, UniProt P08253). Kind of data set: In vitro MMP-2 inhibition, colorimetric kit. The class given is biochemical. To be noted: read-out: MMP-2 IC50.
The next data set has as its target MMP-9 (Homo sapiens, UniProt P14780). Kind of data set: In vitro MMP-9 inhibition, colorimetric kit. The class given is biochemical.
A further data set deals with Wi-38 cells. Kind of data set: MTT cytotoxicity on normal human fibroblasts. The class given is cell-based. The method, boiled down: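 Normal human lung fibroblasts (Wi-38) were exposed to free s-triazine dendrimers and their conjugates, and viability was read by MTT assay. Safety was expressed as EC100 in μM, the concentration giving 100% growth of normal cells, as mean ± SEM of three measurements. Groups were compared by one-way ANOVA with Tukey's test at p < 0.05.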

The subject of data set [1] is VEGF. Kind of data set: VEGF gene expression by quantitative real-time PCR. The class given is cell-based, human. To be noted: MCF-7, compared to untreated cells, mean ± SEM. Background: Real-time PCR tracks product formation cycle by cycle.
Data set [2] deals with VEGF. The data set can be described thus: VEGF gene expression by quantitative real-time PCR. The class given is cell-based, human. Conditions: HepG-2, compared to untreated cells, mean ± SEM.
Data set [3] relates to HepG-2 cells. The data set can be described thus: Flow cytometric annexin V/PI analysis of apoptosis. The class given is cell-based, human. To be noted: HepG-2, 72 h, mean ± SEM. A general note: Flow cytometry measures light scatter and fluorescence of single cells or particles in a stream.
For data set [4], the system named is MCF-7 cells. The data set can be described thus: Flow cytometric annexin V/PI analysis of apoptosis. The class given is cell-based, human. Conditions: MCF-7, 72 h, mean ± SEM.
The subject of data set [5] is MCF-7 cells. The data set can be described thus: MTT cytotoxicity on breast cancer cells. The class given is cell-based, human. Summed up:
(§1)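 Test compounds (free s-triazine dendrimers and their quercetin, lactobionic acid and PEG conjugates) were screened by MTT assay against MCF-7 breast and HepG-2 hepatocellular carcinoma cells. IC50 values are reported in μM as mean ± SEM of three measurements. Differences were tested by one-way ANOVA with Tukey's test, with p < 0.05 taken as significant. SI was tabulated against Wi-38 values.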

The subject of data set [6] is HepG-2 cells. Kind of data set: MTT cytotoxicity on hepatocellular carcinoma cells. The class given is cell-based, human. The method, boiled down: as §1
Setting [7] is: selectivity index versus normal Wi-38 cells.

Sequence of MMP-9 (P14780 94-707): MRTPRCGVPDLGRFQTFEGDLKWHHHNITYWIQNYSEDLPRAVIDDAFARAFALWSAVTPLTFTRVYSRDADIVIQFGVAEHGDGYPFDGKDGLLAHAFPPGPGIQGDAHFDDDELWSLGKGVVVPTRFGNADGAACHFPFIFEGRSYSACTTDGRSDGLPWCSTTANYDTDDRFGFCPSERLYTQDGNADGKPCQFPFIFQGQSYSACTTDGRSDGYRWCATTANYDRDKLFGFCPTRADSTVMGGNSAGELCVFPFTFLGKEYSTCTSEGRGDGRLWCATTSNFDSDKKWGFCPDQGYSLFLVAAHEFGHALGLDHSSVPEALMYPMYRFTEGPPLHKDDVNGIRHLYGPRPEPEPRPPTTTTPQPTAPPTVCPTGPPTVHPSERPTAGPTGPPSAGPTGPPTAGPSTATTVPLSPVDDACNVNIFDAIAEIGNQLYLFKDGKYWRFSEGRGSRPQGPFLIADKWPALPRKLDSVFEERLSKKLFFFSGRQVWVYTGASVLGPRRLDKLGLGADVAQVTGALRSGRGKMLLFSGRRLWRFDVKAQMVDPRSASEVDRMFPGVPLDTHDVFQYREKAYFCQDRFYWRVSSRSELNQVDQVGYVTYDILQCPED
Sequence of MMP-2 (P08253 110-446 limits assumed): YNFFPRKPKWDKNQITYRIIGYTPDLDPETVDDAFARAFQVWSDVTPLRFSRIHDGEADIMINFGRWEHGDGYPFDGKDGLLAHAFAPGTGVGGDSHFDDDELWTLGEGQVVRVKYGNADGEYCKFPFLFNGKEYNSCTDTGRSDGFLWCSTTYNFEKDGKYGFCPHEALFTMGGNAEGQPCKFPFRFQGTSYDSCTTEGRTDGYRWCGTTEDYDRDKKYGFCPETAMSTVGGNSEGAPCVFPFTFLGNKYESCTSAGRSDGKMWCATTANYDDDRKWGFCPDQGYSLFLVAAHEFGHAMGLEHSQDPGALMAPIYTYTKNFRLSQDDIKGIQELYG

By IC50 is commonly meant the concentration that gives 50% inhibition. For the compound `COc1ccc(S(=O)(=O)N(CC(=O)NO)CC(C)C)cc1` [NNGH, N-isobutyl-N-(4-methoxyphenylsulfonyl)glycyl hydroxamic acid], the IC50 at MMP-2 worked out at 0.299 µM; on MMP-9 (read-out: MMP-9 IC50) it was 0.277 µM. At MMP-9 (SI = IC50 (MMP-2)/IC50 (MMP-9), text: folds), this compound registered an MMP-2/MMP-9 selectivity of 1.08.
Regarding `O=c1c(O)c(-c2ccc(O)c(O)c2)oc2cc(O)cc(O)c12` [Qur, quercetin], the 50% inhibitory concentration (IC50) with Wi-38 cells (Homo sapiens, WI-38, read-out: Wi-38 IC50) was found to be 294 ± 12.6 µM; with MCF-7 cells [5] (Homo sapiens, MCF7, 72 h, read-out: MCF-7 IC50), 35.3 ± 0.475 µM; with HepG-2 cells [6] (Homo sapiens, HepG2, 72 h, read-out: HepG-2 IC50), 34.32 ± 0.128 µM. In addition, the EC100 with Wi-38 cells (effective safe concentration at 100% cell viability, Wi-38, 72 h, mean ± SEM) was 70.57 ± 0.950 µM. For the same compound, the “VEGF relative fold change” value in the data set on VEGF [1] is recorded as 0.683 ± 0.029; in the data set with VEGF [2] it was 0.708 ± 0.012. In addition, the “Total % of the apoptotic population” value in the data set on HepG-2 cells [3] turned out to be 24.20 ± 0.895 %; in the data set with MCF-7 cells [4], 47.00 ± 1.83 %. Moreover, the “MCF-7 SI” value in the data set on MCF-7 cells [5] (setting [7]) is given as 8.339. Also, in the data set on MCF-7 cells [5] (stated for MCF-7 and HepG-2 together, versus Wi-38), the “selectivity index (SI)” value is around 8.5. In addition, the “HepG-2 SI” value with HepG-2 cells [6] (setting [7]) is recorded as 8.573.
